T cruzi inh – blocks replication of Trypanosoma cruzi. 300,000 tested, 1.4% active. inhibition, % (no concentration beside the values). T. cruzi beta-gal in NIH3T3, luminescence, 90 h. AID 1885;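 active = mean inhibition across valid replicates above about 55%, limit read from the data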;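 also: signal also drops with host cell toxicity which is not excluded here; 0% = plate median of DMSO wells and 100% = zero luminescence signal; higher percent means less beta-gal luminescence so fewer parasites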
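System: mouse NIH/3T3 fibroblasts infected with β-gal-expressing T. cruzi Tulahuen C4 / Input: NIH/3T3 cells, 5,000 per well / Buffer or medium: Low-serum DMEM with 2% FBS / Probe or stimulus: 5000 reporter trypomastigotes per well / Schedule: ≥90 h infection period, 3 h prior cell attachment / Measured by: GalScreen luminescence, 60 min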
MEKK2mut PB1 HTS – signal of MEK5 binding to mutant human MEKK2 PB1 domain | 290,000 tested, 0.35% active | bead flow cytometry, Alexa488-MEK5 binding to MEKK2 mutant | percent response, % at 10 µM; in the data active = percent response above about 24%, passing the limit was not always enough
DNA FID counter – counter-screen for HCV NS3 helicase inhibitors: DNA intercalator displacement | 290,000 tested, 0.17% active | DNA fluorescent intercalator displacement, fluorescence | inhibition, % at 7.9 µM; in the data active = inhibition above about 37%;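 also: 0% = vehicle and 100% = reference compound; higher means more ethidium bromide displaced from hairpin DNA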
MEKK3 PB1 HTS – raises or lowers MEK5 binding to the human MEKK3 PB1 domain. 290,000 tested, 1.4% active. binding response (% of control), % at 10 µM. AID 1529. Q99759. bead-based flow cytometry, Alexa488-MEK5 binding to MEKK3; actives lie on both sides; 0 = blocked by unlabeled MEK5, 100 = vehicle;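 active = binding response more than 3 SD above or below the average of its plate-row segment, actives on both sides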;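 also: Alexa488 bead fluorescence after subtracting the streptavidin-only scavenger bead signal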
Target sequence (Q99759 whole entry, looked up, the tested form may be a part): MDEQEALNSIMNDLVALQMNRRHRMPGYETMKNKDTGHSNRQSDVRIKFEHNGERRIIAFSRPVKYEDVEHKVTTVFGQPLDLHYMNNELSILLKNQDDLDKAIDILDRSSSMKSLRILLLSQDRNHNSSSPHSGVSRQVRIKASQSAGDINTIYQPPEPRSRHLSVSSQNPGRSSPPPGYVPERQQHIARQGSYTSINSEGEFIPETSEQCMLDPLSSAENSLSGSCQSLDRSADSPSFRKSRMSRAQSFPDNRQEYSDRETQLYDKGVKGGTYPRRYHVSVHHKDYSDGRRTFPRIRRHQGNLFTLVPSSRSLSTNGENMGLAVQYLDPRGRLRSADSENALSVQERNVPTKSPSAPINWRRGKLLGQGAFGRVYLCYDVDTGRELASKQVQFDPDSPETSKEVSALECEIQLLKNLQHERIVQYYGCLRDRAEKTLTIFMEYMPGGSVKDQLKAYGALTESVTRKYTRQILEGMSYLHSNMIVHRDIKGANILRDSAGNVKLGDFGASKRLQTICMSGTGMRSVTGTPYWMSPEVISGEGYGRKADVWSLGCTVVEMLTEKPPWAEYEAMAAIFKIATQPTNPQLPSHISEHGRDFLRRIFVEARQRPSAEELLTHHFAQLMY
NS3 helicase inh – inhibitors of Hepatitis C virus NS3 helicase; 290,000 tested, 0.56% active; AID 1800; NS3 helicase DNA unwinding, Cy5 molecular beacon fluorescence; inhibition, % at 10.9 µM;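 active = inhibition above the mean of all tested compounds plus 3 SD, set per campaign, cut at about 35% in these data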;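 also: 0% = DMSO wells and 100% = thioflavine S control wells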
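Assay system: hepatitis C virus NS3 helicase domain fragment enzyme. Also added: annealed dual-labelled DNA beacon duplex, ATP-started. Timing: 1 h reaction at 25 °C, ATP-initiated. Technique: Cy5 fluorescence at 0 and 60 min, beacon hairpin quenching. Evaluation: % inhibition of unwinding. Replication: one well per compound.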
MEKK2wt PB1 HTS – raises or lowers MEK5 binding to wildtype human MEKK2 PB1 domain; Q9Y2U5; bead flow cytometry, Alexa488-MEK5 binding to MEKK2 WT; actives lie on both sides; binding response (% of control), % at 10 µM; 290,000 tested, 1.1% active; AID 1531; in the data active = binding response below about 67% or above about 130%
MEKK2wt confirm – raises or lowers MEK5 binding to wildtype human MEKK2, retest; shares compounds with MEKK3 PB1 HTS; bead flow cytometry, Alexa488-MEK5 binding to MEKK2 WT; actives lie on both sides; binding response (% of control), % at 10 µM; 5,900 tested, 2.4% active; in the data active = binding response below about 16% or above about 210%; inactive = in between
MEKK2mut confirm – signal of MEK5 binding to mutant human MEKK2, retest. shares compounds with MEKK3 PB1 HTS. bead flow cytometry, Alexa488-MEK5 binding to MEKK2 mutant. percent response, % at 10 µM. 5,900 tested, 2% active; in the data active = percent response mostly above about 71%, no sharp cut-off; inactive = mostly below about 38%;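 also: higher means compound restores mutant binding toward wildtype level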
MEKK3-MEK5 inh – MEKK3-MEK5 PB1 inhibition, single concentration confirmation; shares compounds with MEKK3 PB1 HTS; bead flow cytometry, Alexa488-MEK5 binding to MEKK3; hits give low values; binding response (% of control), % at 10 µM; 5,900 tested, 1.8% active; AID 1894;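 active = binding response below 72% of control, or above a set upper limit, though filed actives all read lower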;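 also: 100% = DMSO only wells and 0% = binding blocked by excess unlabeled MEK5; lower values mean stronger disruption of MEK5 binding to MEKK3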
* marks the source's active call; other numbers are inactive results; nt = no result given; [ ] = remark or other dose. Shown are actives, neighbours in structure and some others; about 4.1% of the full set was active somewhere.

SMILES	T cruzi inh	MEKK2mut PB1 HTS	DNA FID counter	MEKK3 PB1 HTS	NS3 helicase inh	MEKK2wt PB1 HTS	MEKK2wt confirm	MEKK2mut confirm	MEKK3-MEK5 inh
CCOC(=O)c1c(/N=C/c2c(O)n(-c3ccc(F)cc3)c(=S)[nH]c2=O)sc2c1CCCC2	-6	nt	3	nt	2	nt	nt	nt	nt
O=c1[nH]c(O)c(/C=C2/C=CC(c3cc(Cl)ccc3Cl)=N2)c(=O)[nH]1	-11	1	1	109	-3	63*[inhibitor]	66	-14	95
Cc1ccccc1N1CCN(C2CCCN(C(=O)COc3ccccc3)C2)CC1 (centres undefined)	15	-2	-3	104	-5	104	nt	nt	nt
CN1C(=O)N(C)C(=O)C2(Cc3cc(N)ccc3N3CCN(c4ccccc4F)CC32)C1=O (centres undefined)	-2	-2	-8	95	1	93	nt	nt	nt
Cc1ccc(O)c(C(=O)c2cc(C(=O)NCCC(C)C)c(=O)n(CCC(C)C)c2)c1	43	1	-15	102	-8	104	nt	nt	nt
N/C(=N/[N+](=O)[O-])N1CCN(C(=O)Oc2ccc([N+](=O)[O-])cc2)CC1	1	12	-2	111	2	108	nt	nt	nt
COc1cccc(-c2nn(Cc3ccccc3)cc2C(=O)O)c1	-6	1	-13	98	-5	97	nt	nt	nt
O=C1NC(=O)C(=Cc2ccc(-c3ccc(F)cc3O)o2)C(=O)N1	-23	-4	6	97	21	89	nt	nt	nt
COc1ccc(NC(=O)C2C3CCC(O3)C2C(=O)O)c(OC)c1 (centres undefined)	10	3	2	100	-2	101	nt	nt	nt
CC(=NCCCn1ccnc1)c1c(O)n(C2CCCCC2)c(=O)[nH]c1=O	5	23	-6	132*	4	113	103	-2	106
N#CC1=C(N)Oc2c(c(=O)oc3ccccc23)C1c1cccnc1 (centres undefined)	8	1	1	106	10	108	nt	nt	nt
COc1ccc(N2C(=O)/C(=C/c3cc(C)n(-c4ccc(C)cn4)c3C)C(=O)NC2=S)c(OC)c1	2	-20	-8	51	2	33*[inhibitor]	85	-5	98
Cc1ccc2c(c1)C1CN(C)CCC1N2C(=O)Nc1cccc(C(F)(F)F)c1 (centres undefined)	29	15	14	103	-17	127	nt	nt	nt
O=c1cccc2n1CC1CC2CN(Cc2ccc3c(c2)OCO3)C1 (centres undefined)	4	-27	-14	2.0*[inhibitor]	4	-1.0*[inhibitor]	109	16	109
CN(C)CCN(CC1CCCN(Cc2ccccc2F)C1)C(=O)Cc1ccccc1F (centres undefined)	50	30*	18	111	2	121	115	5	102
Cc1cc(N2CCCCC2)ccc1C=C1C(=O)N(C)C(=S)N(C)C1=O	4	-2	-11	90	10	29*[inhibitor]	87	-5	88
Cc1ccc(Cl)cc1N1CCN(CCN)CC1	7	40*	5	108	-10	139*	128	12	100
Oc1c(Cl)cc(Cl)cc1CN1CCN(Cc2ccccc2)CC1	9	3	5	99	-13	102	nt	nt	nt
NCCCN1CCN(c2ccccc2)CC1	18	28	2	98	2	152*	133	25	101
CC(=NCc1ccco1)c1c(O)n(-c2ccc(C)cc2)c(=O)[nH]c1=O	1	3	-8	109	6	107	nt	nt	nt
CN1C(=O)CN=C(c2ccccc2)c2cc([N+](=O)[O-])ccc21	nt	4	-7	101	-14	101	nt	nt	nt
COC(=O)C1=C(c2cccc(OC)c2OC)C[C@@H]2CC[C@H]1N2C(=O)NC(C)C	-24	3	nt	108	nt	109	nt	nt	nt
CSc1ccc(C(=O)C2CCCN(Cc3cc4ccccc4[nH]3)C2)cc1 (centres undefined)	34	48	20	104	-86	217*	181	37	111
CCNc1cc(N2CCN(C)CC2)ccc1[N+](=O)[O-]	37	5	5	98	-4	100	nt	nt	nt
CN1CC=C(/C=C/c2ccc(-c3ccccc3)cc2)CC1	70*	10	30	110	-52	167*	163	30	104
SMILES	T cruzi inh	MEKK2mut PB1 HTS	DNA FID counter	MEKK3 PB1 HTS	NS3 helicase inh	MEKK2wt PB1 HTS	MEKK2wt confirm	MEKK2mut confirm	MEKK3-MEK5 inh
Cc1[nH]c2ccc(OCc3ccccc3)cc2c1CCN	-8	18	19	110	-59	162*	133	14	105
Cc1ccc(C(=O)N[C@@H](C)CN2C3=NC[C@H](Cc4ccccc4)N3C[C@H]2Cc2ccc(O)cc2)cc1Br	10	31*	nt	112	nt	168*	155	25	88
CCCCCn1c(=O)c(C(=O)NC(C)c2ccccc2)c(O)c2ccccc21 (centres undefined)	52	3	-5	102	-5	103	nt	nt	nt
Cc1cccc(N=Nc2ccc(N(C)C)cc2)c1	12	-1	-1	103	-2	105	nt	nt	nt
Cc1cc(C=C2C(=O)N(C)C(=S)N(C)C2=O)c(C)n1C1CCCCC1	-6	-21	-14	95	22	72*[inhibitor]	82	-9	99
c1ccc(C(OCCN2CCN(c3ncccn3)CC2)c2ccccc2)cc1	-6	nt	nt	nt	nt	nt	nt	nt	nt
CCC(=NCCN1CCOCC1)c1c(O)n(C2CCCCC2)c(=O)[nH]c1=O	-6	12	-11	108	0	109	nt	nt	nt
O=C1NC(=O)C(CCc2ccncc2)(Cc2ccc([N+](=O)[O-])cc2)C(=O)N1	-6	0	-1	140*	3	107	100	2	100
CN1C[C@H](CNC(=O)OCc2ccccc2)C[C@@H]2c3cccc4c3c(cn4C)C[C@H]21	5	14	3	116	-58	158*	140	10	99
O=C(c1cc(C(=O)NCc2ccc(Cl)cc2)c(=O)n(Cc2ccc(Cl)cc2)c1)c1cc(F)ccc1O	46	0	2	134*	4	107	97	-9	103
CC(N)Cc1cn(Cc2ccccc2)c2ccccc12 (centres undefined)	16	15	11	101	-34	117	nt	nt	nt
COc1cccc(CNCCc2c[nH]c3ccccc23)c1OC	-4	44	16	107	-5	147*	114	3	103
COc1ccc2c(c1)c(C(=O)O)c(C)n2CC(C)C	1	-1	0	99	-4	98	nt	nt	nt
O=c1[nH]c2ccccc2n1C1CCN(CCCC(c2ccc(F)cc2)c2ccc(F)cc2)CC1	43	31*	-3	83	-71	146*	195	66	109

Source: PubChem (several laboratories)
